Structures can show the parent of a compound that is named as a salt.
Key:
Type in all cases: functional, tissue-based
Histamine H1 receptor [1] = target: T1, Histamine H1 receptor (Cavia porcellus, UniProt P31389); experiment: Antagonist activity at histamine H1 receptor in guinea pig ileum assessed as inhibition of histamine-induced contractions at 5 ug/ml
In short: (§1)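 Isolated ileum from male guinea pigs (250–400 g), killed by a blow to the skull and cervical dislocation. Segments 2–3 cm long were tied to an aerating tube and an isotonic transducer. Cumulative histamine diphosphate was added every 2 min, from the threshold concentration up to the maximal response. Contraction height was expressed as % of the maximum with saline. EC50 and Emax were compared with saline (Student's t-test, n = 5 strips, mean ± SEM).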

[2] = target: Histamine H1 receptor (Cavia porcellus) (UniProt P31389); experiment: Antagonist activity at histamine H1 receptor in guinea pig ileum assessed as inhibition of histamine-induced contractions at 5 ug/ml relative to control; in short: as §1
Chain of Histamine H1 receptor (Cavia porcellus) (P31389 whole entry): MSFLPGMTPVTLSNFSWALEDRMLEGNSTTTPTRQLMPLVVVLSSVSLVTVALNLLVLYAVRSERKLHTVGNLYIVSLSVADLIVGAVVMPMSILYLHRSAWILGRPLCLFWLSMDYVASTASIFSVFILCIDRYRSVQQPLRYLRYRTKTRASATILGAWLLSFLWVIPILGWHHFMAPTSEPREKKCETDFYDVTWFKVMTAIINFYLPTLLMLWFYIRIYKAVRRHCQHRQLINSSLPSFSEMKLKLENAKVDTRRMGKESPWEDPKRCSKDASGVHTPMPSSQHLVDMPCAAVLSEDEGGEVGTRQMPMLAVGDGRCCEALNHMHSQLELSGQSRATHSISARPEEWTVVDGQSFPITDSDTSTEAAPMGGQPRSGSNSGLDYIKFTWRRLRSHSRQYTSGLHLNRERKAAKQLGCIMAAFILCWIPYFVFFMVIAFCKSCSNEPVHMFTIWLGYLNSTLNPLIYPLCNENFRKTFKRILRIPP

[3] = target: Histamine H1 receptor (Cavia porcellus) (UniProt P31389); experiment: Antagonist activity at histamine H1 receptor in guinea pig ileum assessed as inhibition of histamine-induced contractions at 1.0 mg/ml relative to control; in short: as §1
[4] = target: Histamine H1 receptor (Cavia porcellus) (UniProt P31389); experiment: Antagonist activity at histamine H1 receptor in guinea pig ileum assessed as inhibition of histamine-induced contractions at 0.5 mg/ml relative to control; in short: as §1
Histamine H1 receptor [5] = target: T1, Histamine H1 receptor; experiment: Antagonist activity at histamine H1 receptor in guinea pig ileum assessed as inhibition of histamine-induced contractions at 0.5 mg/ml; in short: as §1
Histamine H1 receptor [6] = target: T1, Histamine H1 receptor; experiment: Antagonist activity at histamine H1 receptor in guinea pig ileum assessed as inhibition of histamine-induced contractions at 1.0 mg/ml; in short: as §1
[7] = target: Histamine H1 receptor (Cavia porcellus) (UniProt P31389); experiment: Antagonist activity at histamine H1 receptor in guinea pig ileum assessed as inhibition of histamine-induced contractions at 0.1 mg/ml relative to control; in short: as §1
Histamine H1 receptor [8] = target: T1, Histamine H1 receptor; experiment: Antagonist activity at histamine H1 receptor in guinea pig ileum assessed as inhibition of histamine-induced contractions at 0.1 mg/ml; in short: as §1

T1 sequence (P31389 whole entry): as above

EC50 (Histamine H1 receptor [1]) | Emax [2] | Emax [3] | Emax [4] | EC50 (Histamine H1 receptor [5]) | EC50 (Histamine H1 receptor [6]) | Emax [7] | EC50 (Histamine H1 receptor [8]) | Compound
19.1 nM | 78% |  |  |  |  |  |  | CN(C)CCC(c1ccccc1)c1ccccn1 (centres undefined) [PHENIRAMINE MALEATE]
 |  | 60% | 94% | 15.8 nM | 23.5 nM | 100% | 14.8 nM | O=c1cc(-c2ccccc2)c2ccc(OCC(O)CN3CCCCC3)cc2o1 (centres undefined)
 |  | 53% | 100% | 17.8 nM | 24.1 nM | 100% | 15.8 nM | CCCNCC(O)COc1ccc2c(-c3ccccc3)cc(=O)oc2c1 (centres undefined)
 |  | 54% | 94% | 13.8 nM | 18.2 nM | 100% | 11.8 nM | O=c1cc(-c2ccccc2)c2ccc(OCC(O)CN3CCN(c4ccccc4)CC3)cc2o1 (centres undefined)
 |  | 55% | 98% | 20.5 nM | 26.2 nM | 100% | 17.3 nM | Cc1cc(=O)oc2ccc(OCC(O)CN3CCCCC3)cc12 (centres undefined)
 |  | 60% | 95% | 16 nM | 21.5 nM | 100% | 13.2 nM | Cc1cc(=O)oc2ccc(OCC(O)CN3CCN(c4ccccc4)CC3)cc12 (centres undefined)

Second part, the compound before the results:

Compound | EC50 (Histamine H1 receptor [1]) | Emax [2] | Emax [3] | Emax [4] | EC50 (Histamine H1 receptor [5]) | EC50 (Histamine H1 receptor [6]) | Emax [7] | EC50 (Histamine H1 receptor [8])
COc1ccccc1N1CCN(CC(O)COc2ccc3c(-c4ccccc4)cc(=O)oc3c2)CC1 (centres undefined) |  |  | 52% | 96% | 12.7 nM | 18.3 nM | 100% | 11.7 nM
O=c1cc(-c2ccccc2)c2ccc(OCC(O)CN3CCOCC3)cc2o1 (centres undefined) |  |  | 58% | 95% | 16.3 nM | 21.8 nM | 100% | 14.4 nM
Cc1cc(=O)oc2ccc(OCC(O)CN3CCN(C)CC3)cc12 (centres undefined) |  |  | 54% | 98% | 18.1 nM | 24.4 nM | 100% | 17.4 nM
CCN(CC)CC(O)COc1ccc2c(-c3ccccc3)cc(=O)oc2c1 (centres undefined) |  |  | 60% | 95% | 17.4 nM | 24.2 nM | 100% | 16.1 nM
O=c1cc(-c2ccccc2)c2ccc(OCC(O)CN3CCNCC3)cc2o1 (centres undefined) |  |  | 53% | 100% | 16.6 nM | 22.6 nM | 100% | 15.2 nM
COc1ccccc1N1CCN(CC(O)COc2ccc3oc(=O)cc(C)c3c2)CC1 (centres undefined) |  |  | 58% | 96% | 14.6 nM | 20 nM | 100% | 13.7 nM
CCN(CC)CC(O)COc1ccc2oc(=O)cc(C)c2c1 (centres undefined) |  |  | 58% | 96% | 19.6 nM | 27.8 nM | 100% | 17 nM

Reference: ChEMBL document CHEMBL1144223, “Design, synthesis, and docking studies of novel benzopyrone derivatives as H(1)-antihistaminic agents” (Bioorg Med Chem, 2008)
